Data: the EternaBench riboswitch data

System: MS2 coat protein
Assay: apparent Kd, MS2 coat protein; higher = weaker binding; RNA-MaP array
Method in brief: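 Designed RNAs were produced on an Illumina sequencing chip by transcription of sequenced DNA templates. Binding to fluorescently labeled MS2 coat protein (1.5 nM to 3 μM) was measured at room temperature with or without input ligand. The apparent Kd is the median of per-cluster binding-curve fits. Designs were excluded when measured on fewer than 10 clusters.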

[1] = designed as: OFF switch for theophylline, no ligand
[2] = ligand present: theophylline, designed as: OFF switch for theophylline
[3] = designed as: OFF switch for flavin mononucleotide, no ligand
[4] = ligand present: flavin mononucleotide, designed as: OFF switch for flavin mononucleotide
[5] = designed as: ON switch for theophylline, no ligand
[6] = ligand present: theophylline, designed as: ON switch for theophylline
[7] = designed as: ON switch for flavin mononucleotide, no ligand
[8] = ligand present: flavin mononucleotide, designed as: ON switch for flavin mononucleotide
[9] = designed as: OFF switch for tryptophan, no ligand
[10] = ligand present: tryptophan, designed as: OFF switch for tryptophan
[11] = designed as: ON switch for tryptophan, no ligand
[12] = ligand present: tryptophan, designed as: ON switch for tryptophan

Sequence | apparent Kd [3] | apparent Kd [4] | further results
CUACAUGGGCUCGAUACCAGUCAGCUCUCGCGUCUCUCAGACAUGAGGAUCACCCAUGUUGACCCUUGGCAGCGACGAUGUAGGC |  |  | apparent Kd [1]: 79.8 nM; apparent Kd [2]: 500 nM
CUAUACGUAACAUGAGGAUCACCCAUGUUCAGGUGACCAGGAAGAAGGGCUAGCAGAGUAGUUCAGCAGGAUAUUCGAUUAGAC | 38.6 nM | 28.9 nM | 
CUCGCGUGAGGAUAUGCCACGCCCGAAAGGCCGGGUCAUCGGCAGAAGGCACAUGAGGAUCACCCAUGUAUCGC | 13.3 nM | 63.9 nM | 
CUCGGCGCCCAAGGAUAUAGUGGAGGUAAGAAACUAGAAGGUGGUGUGCUAACAUGUUGUCCUUUACAUGAGGAUCACCCAUGU | 38.6 nM | 32.9 nM | 
CUCUUAGAAGGAUAUUAAUAAUGUUACAUGAGGAUCACCCAUGUCUCAAUAUGUGACCGUUAAGAAGGUCUAUCGC | 9.2 nM | 8.16 nM | 
CUCUUAGGACAGGAUAUGGAACGCAUGUGUGCUCCAGAAGGGUCUACAUGAGGAUCACCCAUGUUCGGGACGGU | 530 nM | 469 nM | 
CUUAUACAUGAGGAUCACCCAUGUGGUGAUACCAGCCACGAUCAAGGCCCUUGGCAGCACAAAGGGAAUAAUAUGAUUACAAAAC |  |  | apparent Kd [5]: 227 nM; apparent Kd [6]: 212 nM
CUUGUGGCACAGGAUAUUCCGACGUAAUCAAAUGAAGAAGGGUGCACAUGAGGAUCACCCAUGUGUGAACACAA | 12.3 nM | 26.8 nM | 
GAAAUAGUAGUUAGGAUAUGUAAUUGAAGACAUAUACAGAAGGAACAUGAGGAUCACCCAUGUAUUGGGAUGGA | 196 nM | 126 nM | 
GAACACCAGAAGAAGGGAGACAUGAGGAUCACCCAUGUUUAAAUACGAAAUAAGGUAAAAGCAACACAGGAUAUUCGGCUCUAC |  |  | apparent Kd [7]: 22.6 nM; apparent Kd [8]: 18 nM
GAAGAUCCGUAAGAUACCAGUGCAGAUCGGCACAUGAGGAUCACCCAUGUAAAGCAAGAACACCCUUGGCAGCUUUCGUAACAAC |  |  | apparent Kd [5]: 158 nM; apparent Kd [6]: 10.3 nM
GAAUUAGUGUUGGAGGAUAUCCCAUGUCUUACAUGAGGAUCACCCAUGUCCGGACAACGACAAAAGGAGAAGGCCAUCAUCAUGUC |  |  | apparent Kd [7]: 772 nM; apparent Kd [8]: 80.8 nM
GACAUGAGGAUCACCCAUGUUAAAGAUCCCAGCAUGCAACUCAGAAGGCUAAACUGUGGAUAGAAAGAGGAUAUGAGUUUAUAC | 9.62 nM | 9.57 nM | 
GAUAGAUAUGUAAGGAUAUGUGACGCGCUUGAGAAACAGAAGGAACAUGAGGAUCACCCAUGUAGAUGUUGUGA | 11.2 nM | 9.94 nM | 
GAUAUACAUGAGGAUCACCCAUGUCCAAAUUAAGUUUUAGUAUAGGAUAUUGACCGCUAGGAUGUCAAGAAGGAUACCCGAGGU |  |  | apparent Kd [7]: 14.8 nM; apparent Kd [8]: 7.52 nM
GAUCCGCUCGAGAAGGUCGUCGGGCACCGAGUCGAAGGAUAUCGAGAAUGAAGACAUGAGGAUCACCCAUGUGAGGAGCGAUCC | 136 nM | 126 nM | 
GAUGAGCGCACGGGAAUAAACAUGAGGAUCACCCAUGUCGUUAGAAGGGUAUUCGCCGGGACCAUACAGGAUAUAACGCGUCAC |  |  | apparent Kd [7]: 25.7 nM; apparent Kd [8]: 21 nM
GCACGGGCGAUCGGCACUUUUACUAAUAUACGAGGACCGGUACGGCCGCCACUCGAGCUAAGACAUGAGGAUCACCCAUGUAACG |  |  | apparent Kd [9]: 26.2 nM; apparent Kd [10]: 49.3 nM
GCAGACAUGAGGAUCACCCAUGUACUUGGGCGAGGACCGGUACGGCCGCCACUCGUAGACUUGACGAGGAAAUGUUCUCGCAGGG |  |  | apparent Kd [11]: 22.4 nM; apparent Kd [12]: 19.1 nM
GCAGGAAAGCAGAAGGACACCACAUGAGGAUCACCCAUGUCGGCGCUGACUUUGAUCUUGAGGAUGUAGGAUAUGCGUUUCGGA | 8.76 nM | 17.4 nM | 
GCAUAAGAUCAGAAGGGUAAUUUGUAACAACAUACAGGAUAUGAGGAAACAUGAGGAUCACCCAUGUGAAGCGAAAACAGAAAU |  |  | apparent Kd [7]: 15.5 nM; apparent Kd [8]: 11.4 nM

Sequence | apparent Kd [3] | apparent Kd [4] | further results
GCCAAGGUAACAGGAUAUUCUAAAGACGUGAGAUACUAAAUAAACAUGAGGAUCACCCAUGUGAAGAAGAAGGGUUAAGAGUAC | 15.2 nM | 12.5 nM | 
GCCCUGCGCCCGGGACCGGCAAGAUCCAUGCGAGGACCGGUACGGCCGCCACUCGCAGACGUACAUGAGGAUCACCCAUGUCCUC |  |  | apparent Kd [9]: 565 nM; apparent Kd [10]: 663 nM
GCGCCUCCCAAGGAUAUAACGCGUCUCUAAGGAUUAGAAGGUGGGACAUGAGGAUCACCCAUGUGACUCCUUUA | 7.31 nM | 7.37 nM | 
GCGGAACAUGAGGAUCACCCAUGUAAGGAUAUCGUGAGGGAACGGCAGCAACACUGAUCGAGAAGGUACAGGGC | 23 nM | 36.4 nM | 
GCGUGACAUGAGGAUCACCCAUGUAGACUUGUGGAAGGAUAUACGAGAGUUCGAGUUAAGGUAGAAGGUCCCGAUG |  |  | apparent Kd [7]: 41.3 nM; apparent Kd [8]: 16.3 nM
GCUCUACAGGAGAAGGUCAUAUCAUCGGUUAUUGAAGGAUAUCCUCAAGGGACGCUGAGGCGUACAUGAGGAUCACCCAUGUCC |  |  | apparent Kd [7]: 84.1 nM; apparent Kd [8]: 52.2 nM
GCUGCCGUCGGUGAAAACUCCCAUGCAGAUACCAGCGCAUUCCGCCGCCCUUGGCAGCUGCAUACAUGAGGAUCACCCAUGUGUU |  |  | apparent Kd [1]: 84.4 nM; apparent Kd [2]: 147 nM
GGAACAUGAGGAUCACCCAUGUAAUCACGACGAGGACCGGUACGGCCGCCACUCGUAUUCACGCAAGGUAGAGGAAUACGUAGGC |  |  | apparent Kd [9]: 12.6 nM; apparent Kd [10]: 13.8 nM
GGAAUGUCAGGAUAUCUAAUUACCCAGAAAGAUAUGGAACCAGAGAAGGGACAUGAGGAUCACCCAUGUAUAAC | 10.2 nM | 12.4 nM | 
GGAUACUUUGGAGGAUAUAAUUUUAUCAUCACUUGUGAUCGAUGACAUGAGGAUCACCCAUGUAAUUAGAAGGCCAUUAAUUAC |  |  | apparent Kd [7]: 239 nM; apparent Kd [8]: 38.4 nM
GGAUUCAGAGGAUAUACAUGAGGAUCACCCAUGUCAUUCAGCCAAGAUAUGUGUUUCAGUAGAAGGCUGAUCGG | 22.3 nM | 18 nM | 
GGCUUCCCAAGAGGAUAUGCGGUAAUUAUCUACAUGAGGAUCACCCAUGUUUUUAACUCAAGUCCGCAGAAGGCUUAAGGAUAU |  |  | apparent Kd [7]: 5.13 nM; apparent Kd [8]: 5 nM
GGGACCACUCUUGGGCCGCUGACAUGAGGAUCACCCAUGUAUAGAAGGAGGGUGGCUAAUCACACCUAGGAUAUAUACAAGACU | 12 nM | 11 nM | 
GGGAUCGGAGGAUAUCGGUGGUUUAACAUGAGGAUCACCCAUGUGAAUAAACAAGUGGAGCGAGAAGGCCGGCGCU | 14.7 nM | 9.97 nM | 
GGGCACAUGAGGAUCACCCAUGUCCAACGGCGAGGACCGGUACGGCCGCCACUCGGUAUAAGCUUCGAAAAGGAGGAUCCUGCAG |  |  | apparent Kd [11]: 38.4 nM; apparent Kd [12]: 30.9 nM
GUAACGUGCAAAGGAUAUAUACAUGAGGAUCACCCAUGUCGGAAUGAGAUCAAGGUCGCUCGCCUAUAGAAGGUUGGCGCUACU | 86.7 nM | 43.9 nM | 
GUAUGAGAAGCAUAUACAUGAGGAUCACCCAUGUCCUCAGCGGAGGAUAUGUCUUUCAGGAGUAUACAGAAGGCCGCGGAAUUC | 346 nM | 260 nM | 
GUCACACAGUAGGAUACCAGCGUGGCUUAUCCCUGAUCGUACAUGAGGAUCACCCAUGUCCGCCCUUGGCAGCCUCCUGCUCGGA |  |  | apparent Kd [1]: 12.7 nM; apparent Kd [2]: 34.5 nM
GUCUCUAGGACAGGAUAUCUCCUCAGGGAUGCGAGAGAAGGGUCUAUUGACAUGAGGAUCACCCAUGUGGAUCAUGUCUAUGAU | 378 nM | 352 nM | 
GUCUCUCGCUUAGGAUAUCAGCACGAUUAUCCCUGAGAAGGAAGUGACAGACAUGAGGAUCACCCAUGUAUCCAAGGUUCGAAG | 15.6 nM | 15 nM | 
